Measured values from ChEMBL document CHEMBL4138298, “Synthesis of Novel Tetrahydroisoquinoline CXCR4 Antagonists with Rigidified Side-Chains” (ACS Med Chem Lett, 2018).
The source made the active and inactive calls. No cut-off for these calls is given here.

Columns and labels:
Cytochrome P450 2A6 = biological target: T1, Cytochrome P450 2A6 (Homo sapiens, UniProt P11509); test: Inhibition of CYP2A6 (unknown origin); type: ADME
T1 sequence (P11509 whole entry): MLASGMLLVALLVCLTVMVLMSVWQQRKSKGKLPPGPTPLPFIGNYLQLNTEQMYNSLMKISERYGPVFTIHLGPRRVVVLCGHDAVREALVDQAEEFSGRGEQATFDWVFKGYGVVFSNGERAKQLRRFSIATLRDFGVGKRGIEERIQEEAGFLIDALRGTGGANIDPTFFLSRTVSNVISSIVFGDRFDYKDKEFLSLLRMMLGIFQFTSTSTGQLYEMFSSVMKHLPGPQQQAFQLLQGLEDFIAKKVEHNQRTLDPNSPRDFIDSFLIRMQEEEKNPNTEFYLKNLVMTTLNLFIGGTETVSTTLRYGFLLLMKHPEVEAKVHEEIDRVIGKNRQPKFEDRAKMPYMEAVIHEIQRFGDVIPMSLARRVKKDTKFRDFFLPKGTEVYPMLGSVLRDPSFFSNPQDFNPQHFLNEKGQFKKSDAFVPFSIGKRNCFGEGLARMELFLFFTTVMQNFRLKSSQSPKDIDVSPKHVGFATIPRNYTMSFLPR

[1] = biological target: T2, Muscarinic acetylcholine receptor M3 (Homo sapiens, UniProt P20309); test: Antagonist activity at mAChR M3 in human CCRF-CEM cells assessed as inhibition of acetylcholine-mediated calcium flux incubated for 25 mins followed by acetylcholine stimulation measured for 90 secs; type: functional, cell-based
Target sequence in this assay (P20309 whole entry): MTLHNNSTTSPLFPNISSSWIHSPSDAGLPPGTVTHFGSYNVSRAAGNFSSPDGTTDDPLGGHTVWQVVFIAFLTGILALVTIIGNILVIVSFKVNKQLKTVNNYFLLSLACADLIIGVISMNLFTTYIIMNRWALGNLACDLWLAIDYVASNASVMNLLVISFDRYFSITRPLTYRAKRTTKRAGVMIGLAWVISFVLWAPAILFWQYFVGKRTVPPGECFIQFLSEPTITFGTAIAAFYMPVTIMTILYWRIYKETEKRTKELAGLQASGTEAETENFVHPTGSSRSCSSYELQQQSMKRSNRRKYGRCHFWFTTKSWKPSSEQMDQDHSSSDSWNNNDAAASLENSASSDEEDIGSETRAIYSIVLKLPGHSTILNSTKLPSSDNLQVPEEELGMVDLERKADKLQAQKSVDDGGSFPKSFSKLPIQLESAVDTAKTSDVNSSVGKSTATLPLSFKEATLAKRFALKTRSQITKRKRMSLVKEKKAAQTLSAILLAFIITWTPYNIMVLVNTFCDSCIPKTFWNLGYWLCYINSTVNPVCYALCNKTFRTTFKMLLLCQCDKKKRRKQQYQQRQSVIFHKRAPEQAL

[2] = Metabolic stability in human liver microsomes assessed as parent compound remaining; type: ADME, microsome
Cytochrome P450 1A2 = biological target: T3, Cytochrome P450 1A2 (Homo sapiens, UniProt P05177); test: Inhibition of CYP1A2 (unknown origin); type: ADME
T3 sequence (P05177 whole entry): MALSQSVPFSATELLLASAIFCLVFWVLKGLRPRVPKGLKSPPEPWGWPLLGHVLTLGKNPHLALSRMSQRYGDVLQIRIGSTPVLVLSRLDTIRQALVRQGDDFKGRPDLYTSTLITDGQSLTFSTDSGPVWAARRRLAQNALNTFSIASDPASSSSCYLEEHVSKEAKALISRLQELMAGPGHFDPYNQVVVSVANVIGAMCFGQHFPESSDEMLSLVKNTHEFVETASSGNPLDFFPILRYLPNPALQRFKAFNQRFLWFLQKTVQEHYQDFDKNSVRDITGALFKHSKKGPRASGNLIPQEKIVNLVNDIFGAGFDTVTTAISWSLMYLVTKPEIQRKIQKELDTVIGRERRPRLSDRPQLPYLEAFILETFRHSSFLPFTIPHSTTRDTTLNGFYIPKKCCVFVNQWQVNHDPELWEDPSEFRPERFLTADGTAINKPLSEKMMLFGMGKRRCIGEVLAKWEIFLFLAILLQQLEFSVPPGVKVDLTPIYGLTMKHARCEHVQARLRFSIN

Cytochrome P450 2C19 = Cytochrome P450 2C19 (Homo sapiens, UniProt P33261); test: Inhibition of CYP2C19 (unknown origin); type: ADME
Chain of Cytochrome P450 2C19 (P33261 whole entry): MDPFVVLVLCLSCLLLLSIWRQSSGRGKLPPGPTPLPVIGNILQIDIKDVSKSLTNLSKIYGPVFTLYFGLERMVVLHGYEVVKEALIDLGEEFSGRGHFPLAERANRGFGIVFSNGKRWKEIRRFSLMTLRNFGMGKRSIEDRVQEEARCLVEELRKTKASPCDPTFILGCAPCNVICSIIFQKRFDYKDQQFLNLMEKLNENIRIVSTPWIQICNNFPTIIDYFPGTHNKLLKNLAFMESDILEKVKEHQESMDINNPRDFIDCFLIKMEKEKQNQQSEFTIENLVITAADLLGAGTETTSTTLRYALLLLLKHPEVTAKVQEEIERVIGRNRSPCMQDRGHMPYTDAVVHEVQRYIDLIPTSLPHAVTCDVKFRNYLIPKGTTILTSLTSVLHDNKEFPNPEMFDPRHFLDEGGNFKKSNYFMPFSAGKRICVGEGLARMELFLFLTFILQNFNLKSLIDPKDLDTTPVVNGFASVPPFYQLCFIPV

[3] = Metabolic stability in rat liver microsomes assessed as parent compound remaining; type: ADME, microsome
[4] = Metabolic stability in mouse liver microsomes assessed as parent compound remaining; type: ADME, microsome
[5] = Permeability of the compound in pH 7.4 buffer after 4 hrs by PAMPA; type: ADME; settings: read-out: permeability
Method in brief: (§1)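 Parallel artificial membrane permeability assay (PAMPA) for passive transcellular permeability, run at pH 7.4 and at pH 5.5, with permeability reported in nm/s.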

[6] = Permeability of the compound in pH 5.5 buffer after 4 hrs by PAMPA; type: ADME; settings: for Papp at 4 h: PAMPA, pH 5.5, read-out: permeability; for permeability: pampa, pH 5.5, 4 h, 4 h; method in brief: as §1
Cytochrome P450 2C9 = Cytochrome P450 2C9 (Homo sapiens, UniProt P11712); test: Inhibition of CYP2C9 (unknown origin); type: ADME
Chain of Cytochrome P450 2C9 (P11712 whole entry): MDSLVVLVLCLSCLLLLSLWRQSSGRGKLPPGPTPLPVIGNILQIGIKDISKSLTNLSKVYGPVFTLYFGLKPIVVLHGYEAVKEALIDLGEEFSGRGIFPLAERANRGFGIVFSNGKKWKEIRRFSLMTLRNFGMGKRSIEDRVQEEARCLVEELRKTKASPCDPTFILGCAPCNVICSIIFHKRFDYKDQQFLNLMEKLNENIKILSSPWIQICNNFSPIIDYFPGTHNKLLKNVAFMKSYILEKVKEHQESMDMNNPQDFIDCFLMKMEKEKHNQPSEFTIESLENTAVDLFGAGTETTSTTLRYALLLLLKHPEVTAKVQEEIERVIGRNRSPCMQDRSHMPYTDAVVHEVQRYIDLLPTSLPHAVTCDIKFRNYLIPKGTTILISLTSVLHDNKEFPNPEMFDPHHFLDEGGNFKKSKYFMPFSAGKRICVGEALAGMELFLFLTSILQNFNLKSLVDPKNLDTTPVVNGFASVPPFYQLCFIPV

Cytochrome P450 2B6 = biological target: T4, Cytochrome P450 2B6 (Homo sapiens, UniProt P20813); test: Inhibition of CYP2B6 (unknown origin); type: ADME
T4 sequence (P20813 whole entry): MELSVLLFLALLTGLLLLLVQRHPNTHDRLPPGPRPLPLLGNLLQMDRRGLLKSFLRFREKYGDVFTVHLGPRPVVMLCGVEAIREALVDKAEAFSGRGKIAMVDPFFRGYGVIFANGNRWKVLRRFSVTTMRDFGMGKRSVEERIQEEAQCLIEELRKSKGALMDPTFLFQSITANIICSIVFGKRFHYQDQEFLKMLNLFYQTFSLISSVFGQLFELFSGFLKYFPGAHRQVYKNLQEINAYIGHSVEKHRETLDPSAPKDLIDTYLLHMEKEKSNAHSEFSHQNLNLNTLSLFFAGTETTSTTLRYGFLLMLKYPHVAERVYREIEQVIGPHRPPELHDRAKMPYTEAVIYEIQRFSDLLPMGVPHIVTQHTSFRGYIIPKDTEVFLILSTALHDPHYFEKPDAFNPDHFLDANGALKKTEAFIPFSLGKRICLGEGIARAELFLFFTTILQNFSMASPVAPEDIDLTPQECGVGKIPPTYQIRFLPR

Cytochrome P450 2C8 = biological target: T5, Cytochrome P450 2C8 (Homo sapiens, UniProt P10632); test: Inhibition of CYP2C8 (unknown origin); type: ADME
T5 sequence (P10632 whole entry): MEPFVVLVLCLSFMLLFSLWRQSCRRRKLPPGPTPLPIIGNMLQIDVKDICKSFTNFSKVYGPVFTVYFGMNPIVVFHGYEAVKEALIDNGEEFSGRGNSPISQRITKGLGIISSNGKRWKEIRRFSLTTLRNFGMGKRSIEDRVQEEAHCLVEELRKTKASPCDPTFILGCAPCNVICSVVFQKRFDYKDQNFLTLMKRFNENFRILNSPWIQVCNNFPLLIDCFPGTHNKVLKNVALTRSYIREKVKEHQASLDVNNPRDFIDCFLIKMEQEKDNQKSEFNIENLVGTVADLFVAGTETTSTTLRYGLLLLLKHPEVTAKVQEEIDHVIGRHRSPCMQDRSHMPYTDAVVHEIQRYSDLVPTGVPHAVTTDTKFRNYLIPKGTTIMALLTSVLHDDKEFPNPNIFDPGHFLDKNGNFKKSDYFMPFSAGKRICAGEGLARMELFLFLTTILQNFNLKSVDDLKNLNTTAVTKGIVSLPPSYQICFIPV

[7] = biological target: T6, C-X-C chemokine receptor type 4 (Homo sapiens, UniProt P61073); test: Antagonist activity at CXCR4 in human CCRF-CEM cells assessed as inhibition of CXCL12-mediated calcium flux incubated for 25 mins followed by CXCL12 stimulation measured for 90 secs; type: functional, cell-based
T6 sequence (P61073 whole entry): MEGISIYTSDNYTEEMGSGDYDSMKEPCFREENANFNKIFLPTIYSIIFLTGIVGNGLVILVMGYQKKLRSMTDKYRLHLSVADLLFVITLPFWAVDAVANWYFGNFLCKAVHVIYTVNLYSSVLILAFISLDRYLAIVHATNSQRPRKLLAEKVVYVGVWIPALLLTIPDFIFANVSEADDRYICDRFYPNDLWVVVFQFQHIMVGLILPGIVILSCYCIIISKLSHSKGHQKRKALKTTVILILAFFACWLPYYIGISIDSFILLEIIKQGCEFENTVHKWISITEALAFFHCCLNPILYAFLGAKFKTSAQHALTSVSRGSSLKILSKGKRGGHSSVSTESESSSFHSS

Cytochrome P450 2D6 = Cytochrome P450 2D6 (Homo sapiens, UniProt P10635); test: Inhibition of recombinant human CYP2D6 expressed in insect microsomes using AMMC as substrate preincubated for 30 mins followed by NADPH addition measured after 45 mins by fluorescence assay; type: ADME
Chain of Cytochrome P450 2D6 (P10635 whole entry): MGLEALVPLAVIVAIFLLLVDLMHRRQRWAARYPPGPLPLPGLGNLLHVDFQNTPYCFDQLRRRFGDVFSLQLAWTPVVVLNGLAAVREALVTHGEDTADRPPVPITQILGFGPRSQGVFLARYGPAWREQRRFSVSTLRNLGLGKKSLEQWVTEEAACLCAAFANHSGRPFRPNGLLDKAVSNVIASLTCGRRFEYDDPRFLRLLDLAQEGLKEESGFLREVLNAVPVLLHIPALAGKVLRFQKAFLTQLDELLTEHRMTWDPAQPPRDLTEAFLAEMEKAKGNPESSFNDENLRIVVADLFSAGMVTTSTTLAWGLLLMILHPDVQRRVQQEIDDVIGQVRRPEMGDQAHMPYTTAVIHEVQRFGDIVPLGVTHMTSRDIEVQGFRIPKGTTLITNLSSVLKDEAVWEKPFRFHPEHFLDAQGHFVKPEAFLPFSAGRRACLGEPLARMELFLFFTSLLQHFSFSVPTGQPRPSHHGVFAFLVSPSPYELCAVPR

Cytochrome P450 3A4 = Cytochrome P450 3A4 (Homo sapiens, UniProt P08684); test: Inhibition of CYP3A4 (unknown origin) using BFC as substrate; type: ADME
Chain of Cytochrome P450 3A4 (P08684 whole entry): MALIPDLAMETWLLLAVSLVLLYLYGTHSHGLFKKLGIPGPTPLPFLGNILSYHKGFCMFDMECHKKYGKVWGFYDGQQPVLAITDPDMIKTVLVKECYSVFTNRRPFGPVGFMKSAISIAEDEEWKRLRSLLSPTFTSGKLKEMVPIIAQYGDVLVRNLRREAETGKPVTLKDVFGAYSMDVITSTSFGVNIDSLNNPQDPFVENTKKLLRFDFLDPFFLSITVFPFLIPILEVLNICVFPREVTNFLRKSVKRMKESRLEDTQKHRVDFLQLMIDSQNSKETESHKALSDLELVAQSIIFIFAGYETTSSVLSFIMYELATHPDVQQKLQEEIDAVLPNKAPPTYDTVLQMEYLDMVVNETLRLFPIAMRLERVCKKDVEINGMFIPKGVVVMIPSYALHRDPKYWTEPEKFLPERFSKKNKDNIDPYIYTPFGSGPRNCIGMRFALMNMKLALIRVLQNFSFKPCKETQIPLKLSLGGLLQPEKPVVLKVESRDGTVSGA

[8] = biological target: T6, C-X-C chemokine receptor type 4; test: Agonist activity at CXCR4 in human CCRF-CEM cells assessed as increase in calcium flux incubated for 90 secs; type: functional, cell-based
[9] = biological target: T2, Muscarinic acetylcholine receptor M3; test: Agonist activity at mAChR M3 in human CCRF-CEM cells assessed as increase in calcium flux incubated for 90 secs; type: functional, cell-based
Target sequence in this assay (P20309 whole entry, looked up): as the sequence (P20309 whole entry) above

[10] = biological target: T2, Muscarinic acetylcholine receptor M3; test: Antagonist activity at mAChR M3 in human CCRF-CEM cells assessed as inhibition of acetylcholine-mediated calcium flux incubated for 25 mins followed by acetylcholine stimulation measured for 90 secs relative to control; type: functional, cell-based; note: test concentration or dose not given here
Target sequence in this assay (P20309 whole entry, looked up): as the sequence (P20309 whole entry) above

| SMILES | IC50 [1] [nM] | Stability [2] [%] | Stability [3] [%] | Stability [4] [%] | Papp at 4 h [5] [×10⁻⁶ cm/s] | Papp at 4 h [6] [×10⁻⁶ cm/s] | IC50 [7] [nM] | IC50 (Cytochrome P450 2D6) [nM] | IC50 (Cytochrome P450 3A4) [nM] | further results |
| --- | --- | --- | --- | --- | --- | --- | --- | --- | --- | --- |
| NC/C=C/CN(C[C@H]1Cc2ccccc2CN1)[C@H]1CCCc2cccnc21 | > 16000 | 100 | 34 | 11 | 83 | 26 |  |  |  | inhibition (INH) (Cytochrome P450 2A6): Not Active; inhibition (INH) (Cytochrome P450 1A2): Not Active; inhibition (INH) (Cytochrome P450 2C19; human): Not Active; inhibition (INH) (Cytochrome P450 2C9): Not Active; inhibition (INH) (Cytochrome P450 2B6): Not Active; inhibition (INH) (Cytochrome P450 2C8; human): Not Active |
| NCC1CC1CN(C[C@H]1Cc2ccccc2CN1)[C@H]1CCCc2cccnc21 (single isomer, unassigned; diastereomer 2) | 13000 |  |  | 4 |  |  | 13 | 270 |  | permeability [6]: 8.8 ×10⁻⁶ cm/s |
| N[C@H]1CC[C@H](CN(C[C@H]2Cc3ccccc3CN2)[C@H]2CCCc3cccnc32)CC1 | > 33000 | 39 | 51 | 44 | 1.2 |  | 280 | 760 | 10000 |  |
| NCC1=C(CN(C[C@H]2Cc3ccccc3CN2)[C@H]2CCCc3cccnc32)CCCC1 | 23000 | 65 | 1 | 2 |  | 17 | 230 | 180 |  |  |
| NC(=O)NC/C=C\CN(C[C@H]1Cc2ccccc2CN1)[C@H]1CCCc2cccnc21 | > 16000 | 73 | 2 | 2 | 11 | 1.3 | 210 | 470 |  |  |
| NCC1CC1CN(C[C@H]1Cc2ccccc2CN1)[C@H]1CCCc2cccnc21 (single isomer, unassigned; diastereomer 1) [listing 1 of 2 here] | > 33000 | 100 | 1 | 1 | 13 |  | 6.4 | 540 |  | permeability [6]: 0.8 ×10⁻⁶ cm/s |
| NCC1CC1CN(C[C@H]1Cc2ccccc2CN1)[C@H]1CCCc2cccnc21 (single isomer, unassigned; diastereomer 1) [listing 2 of 2 here] |  |  |  |  |  |  |  |  |  | inhibition [10]: 51% |
| C/C(CN(C[C@H]1Cc2ccccc2CN1)[C@H]1CCCc2cccnc21)=C(/F)CN | > 17000 | 35 | 61 | 15 | 70 |  | 1800 | 110 | 1800 | IC50 (Cytochrome P450 2C8): 18000 nM |
| N[C@H]1CC[C@H](N(C[C@H]2Cc3ccccc3CN2)[C@H]2CCCc3cccnc32)CC1 | > 33000 | 95 | 71 | 77 | 3.7 | 0.6 | 34 | 2500 | > 20000 |  |
| N[C@H]1CC[C@@H](N(C[C@H]2Cc3ccccc3CN2)[C@H]2CCCc3cccnc32)CC1 | > 33000 | 86 | 24 | 56 |  | 1 | 1800 | 81 | > 20000 |  |

The next lines start with results.

| IC50 [1] [nM] | Stability [2] [%] | Stability [3] [%] | Stability [4] [%] | Papp at 4 h [5] [×10⁻⁶ cm/s] | Papp at 4 h [6] [×10⁻⁶ cm/s] | IC50 [7] [nM] | IC50 (Cytochrome P450 2D6) [nM] | IC50 (Cytochrome P450 3A4) [nM] | SMILES | further results |
| --- | --- | --- | --- | --- | --- | --- | --- | --- | --- | --- |
| 10000 | 63 | 86 | 92 |  |  |  | 12000 |  | NC[C@H]1CC[C@H](CN(C[C@H]2Cc3ccccc3CN2)[C@H]2CCCc3cccnc32)CC1 | IC50 (Cytochrome P450 2C19): 9100 nM; IC50 (Cytochrome P450 2C8): 4100 nM |
| 1100 | 96 | 2 | 2 | 25 | 8.3 |  | 88 | > 20000 | C/C(=C/CN)CN(C[C@H]1Cc2ccccc2CN1)[C@H]1CCCc2cccnc21 |  |
| 770 | 100 | 2 | 2 | 49 | 5 | 28 | 59 | 15000 | C/C(CN)=C(\F)CN(C[C@H]1Cc2ccccc2CN1)[C@H]1CCCc2cccnc21 |  |
| 610 | 100 | 4 | 4 | 57 |  | 10 |  |  | NC/C=C\CN(C[C@H]1Cc2ccccc2CN1)[C@H]1CCCc2cccnc21 |  |
| 11000 | 44 | 1 | 3 | 1.3 |  |  | 540 |  | FC1(F)CCC(NC/C=C\CN(C[C@H]2Cc3ccccc3CN2)[C@H]2CCCc3cccnc32)CC1 | Activity [8]: Active; Activity [9]: Active |
| 32 | 100 | 1 | 2 | 1.1 | 0.4 | 8.6 | < 27 | > 20000 | C/C(=C/CN(C[C@H]1Cc2ccccc2CN1)[C@H]1CCCc2cccnc21)CN |  |
| 9600 | 51 | 6 | 1 | 55 | 28 |  | 190 | 13000 | C/C(CN(C[C@H]1Cc2ccccc2CN1)[C@H]1CCCc2cccnc21)=C(\F)CN |  |
| 8800 | 97 | 72 | 61 | 22 |  | 44 | 140 | 2400 | C/C(CN)=C(/F)CN(C[C@H]1Cc2ccccc2CN1)[C@H]1CCCc2cccnc21 | IC50 (Cytochrome P450 2C19): 19000 nM |
